# Data reported in ChEMBL document CHEMBL3632544, “Acyl dihydropyrazolo[1,5-a]pyrimidinones as metabotropic glutamate receptor 5 positive allosteric modulators” (Bioorg Med Chem Lett, 2015).
# How the values were obtained:
# [1] = target: T1, Metabotropic glutamate receptor 5 (Homo sapiens, UniProt P41594); assay: Positive allosteric modulation of human mGlu5 expressed in HEK293 cells assessed as calcium mobilization; type: functional, cell-based
# Summary of the method: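 Calcium mobilization read-out in HEK293 cells stably expressing human mGlu5; PAM EC50 and efficacy as % of maximal glutamate response. Mean±SEM of three or more independent determinations, each in triplicate.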
# Target sequence in this assay (P41594 whole entry): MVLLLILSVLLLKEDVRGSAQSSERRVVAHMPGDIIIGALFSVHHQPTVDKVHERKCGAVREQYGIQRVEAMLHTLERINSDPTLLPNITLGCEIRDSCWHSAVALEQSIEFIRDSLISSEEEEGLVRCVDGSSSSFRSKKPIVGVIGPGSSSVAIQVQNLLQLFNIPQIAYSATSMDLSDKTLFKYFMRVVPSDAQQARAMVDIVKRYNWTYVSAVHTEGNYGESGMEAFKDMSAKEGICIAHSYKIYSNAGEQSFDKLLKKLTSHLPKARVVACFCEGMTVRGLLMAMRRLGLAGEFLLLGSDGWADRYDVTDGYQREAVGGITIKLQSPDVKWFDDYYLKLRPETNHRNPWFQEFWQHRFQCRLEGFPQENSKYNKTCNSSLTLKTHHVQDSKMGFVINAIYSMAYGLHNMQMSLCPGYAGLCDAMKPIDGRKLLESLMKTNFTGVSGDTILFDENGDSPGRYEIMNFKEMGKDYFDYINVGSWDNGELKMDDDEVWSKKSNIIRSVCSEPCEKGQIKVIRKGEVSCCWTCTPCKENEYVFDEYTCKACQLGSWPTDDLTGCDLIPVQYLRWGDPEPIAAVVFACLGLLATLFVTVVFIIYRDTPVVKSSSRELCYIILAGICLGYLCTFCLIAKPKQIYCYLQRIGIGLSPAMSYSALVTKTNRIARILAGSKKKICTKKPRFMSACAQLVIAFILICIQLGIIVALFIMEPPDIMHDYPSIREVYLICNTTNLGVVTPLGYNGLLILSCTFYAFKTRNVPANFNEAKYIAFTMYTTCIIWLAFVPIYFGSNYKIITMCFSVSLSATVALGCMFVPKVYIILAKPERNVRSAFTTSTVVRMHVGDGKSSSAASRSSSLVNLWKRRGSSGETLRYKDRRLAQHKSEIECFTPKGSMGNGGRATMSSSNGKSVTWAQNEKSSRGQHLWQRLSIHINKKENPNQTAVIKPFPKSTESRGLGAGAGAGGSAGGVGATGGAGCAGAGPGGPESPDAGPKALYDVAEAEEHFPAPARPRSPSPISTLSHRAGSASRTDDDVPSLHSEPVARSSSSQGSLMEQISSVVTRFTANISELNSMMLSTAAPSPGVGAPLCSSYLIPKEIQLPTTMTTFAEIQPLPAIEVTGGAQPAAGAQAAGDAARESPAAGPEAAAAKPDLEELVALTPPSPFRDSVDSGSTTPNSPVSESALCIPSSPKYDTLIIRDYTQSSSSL
# [2] = target: T1, Metabotropic glutamate receptor 5; assay: Positive allosteric modulation of human mGlu5 expressed in HEK293 cells assessed as calcium mobilization relative to glutamate; type: functional, cell-based
# Summary of the method: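 Calcium mobilization in HEK293 cells expressing human mGlu5, reported as EC50 and % Glu Max. Mean±SEM of three or more independent determinations, each run in triplicate.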
# Target sequence in this assay (P41594 21-1212 limits assumed): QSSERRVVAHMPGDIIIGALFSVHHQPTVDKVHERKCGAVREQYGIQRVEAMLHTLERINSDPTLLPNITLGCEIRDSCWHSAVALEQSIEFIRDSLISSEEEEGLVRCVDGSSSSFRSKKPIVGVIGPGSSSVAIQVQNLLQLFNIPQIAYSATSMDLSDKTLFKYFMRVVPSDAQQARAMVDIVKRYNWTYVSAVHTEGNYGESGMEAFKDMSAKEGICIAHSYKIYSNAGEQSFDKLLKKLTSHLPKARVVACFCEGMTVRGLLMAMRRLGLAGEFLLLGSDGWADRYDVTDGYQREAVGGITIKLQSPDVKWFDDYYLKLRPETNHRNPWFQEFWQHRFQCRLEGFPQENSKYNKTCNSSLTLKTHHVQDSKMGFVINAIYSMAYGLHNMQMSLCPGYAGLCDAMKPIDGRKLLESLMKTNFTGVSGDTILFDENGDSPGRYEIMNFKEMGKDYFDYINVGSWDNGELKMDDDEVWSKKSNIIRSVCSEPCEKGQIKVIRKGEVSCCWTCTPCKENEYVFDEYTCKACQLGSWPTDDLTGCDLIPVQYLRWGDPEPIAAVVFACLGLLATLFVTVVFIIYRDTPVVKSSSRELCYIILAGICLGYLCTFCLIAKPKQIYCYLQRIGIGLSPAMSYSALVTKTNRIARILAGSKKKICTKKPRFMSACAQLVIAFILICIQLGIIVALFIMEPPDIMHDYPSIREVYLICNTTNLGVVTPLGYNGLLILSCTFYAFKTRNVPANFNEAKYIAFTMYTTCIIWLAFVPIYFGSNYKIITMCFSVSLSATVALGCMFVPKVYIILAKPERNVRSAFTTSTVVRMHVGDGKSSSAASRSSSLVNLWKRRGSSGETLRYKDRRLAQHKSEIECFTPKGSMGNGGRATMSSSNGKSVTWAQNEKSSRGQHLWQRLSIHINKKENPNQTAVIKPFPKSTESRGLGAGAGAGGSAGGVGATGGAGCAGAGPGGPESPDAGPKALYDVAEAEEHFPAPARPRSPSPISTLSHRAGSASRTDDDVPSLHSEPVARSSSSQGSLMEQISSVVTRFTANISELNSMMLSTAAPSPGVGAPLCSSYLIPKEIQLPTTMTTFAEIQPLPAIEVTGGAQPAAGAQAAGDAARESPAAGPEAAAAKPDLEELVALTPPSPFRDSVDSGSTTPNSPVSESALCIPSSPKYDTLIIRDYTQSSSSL
# Plasma [3] = assay: Fraction unbound in rat plasma; type: ADME, cell-free
# Summary of the method: (§1)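 Plasma protein binding measured in human and rat plasma; readout is fraction unbound.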
# Plasma [4] = assay: Fraction unbound in human plasma; type: ADME, cell-free; summary of the method: as §1
# Plasma [5] = assay: Stability in rat plasma after 4 hrs; type: ADME, cell-free
# Summary of the method: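 Compound incubated in rat plasma at 37 °C for 4 h; stability assessed.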
# [6] = Plasma clearance in Sprague-Dawley rat at 0.2 mg/kg, iv; type: ADME, organism-based
# [7] = Stability in beta cyclodextrin at pH 6 upto 5 days; type: physicochemical; conditions: buffer, pH 6, 120 h
# Summary of the method: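 Stability of the compound formulated at 4 mg/mL in 20% β-cyclodextrin vehicle, pH 6, monitored for up to five days; percent decomposition of the amide determined.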
# [8] = Stability in simulated gastric fluid for 1 hr; type: physicochemical; conditions: simulated gi fluid
# Summary of the method: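 Incubation in simulated gastric fluid at 37 °C for 1 h; decomposition of the external amide assessed.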
SMILES,EC50 ([1]; read-out: EC50),%max [2],other results
CC(=O)N1c2cc(COc3ccccc3)nn2CCC1C (stereo not drawn),794 nM,67%,
O=C(Cc1ccccc1)N1CCCn2nc(COc3ccccc3)cc21,378 nM,72%,EC50 ([1]; read-out: pEC50 (converted)): 372 nM
CC(=O)N1CCCn2nc(CS(=O)(=O)c3ccccc3)cc21,,< 15%,EC50 ([1]; hek293): Not Active; EC50 ([1]; read-out: pEC50 (converted)): > 31600 nM
CC(=O)N1CCCc2nc(COc3ccccc3)sc21,888 nM,,
CC(C)(C)C(=O)N1CCCn2nc(COc3ccccc3)cc21,882 nM,64%,
CC(=O)N1CCCn2nc(CN3CCOc4ccccc43)cc21,725 nM,67%,Fu (Plasma [3]): 0.43; Fu (Plasma [4]): 0.35
CC(=O)N1CCCn2nc(COc3cc(F)cc(C#N)c3)cc21,> 10000 nM,39%,
O=C(c1ccccc1)N1CCCn2nc(COc3ccccc3)cc21,610 nM,63%,
CC(=O)N1CCCn2nc(COc3cccc(F)c3)cc21,266 nM,58%,EC50 ([1]; read-out: pEC50 (converted)): 240 nM
O=C(c1ccccc1F)N1CCCn2nc(COc3ccccc3)cc21,1130 nM,62%,
CC(=O)N1CCCn2nc(COc3ccncc3)cc21,,< 15%,EC50 ([1]; hek293): Not Active; EC50 ([1]; read-out: pEC50 (converted)): > 31600 nM
O=C(c1ccccn1)N1CCCn2nc(COc3ccccc3)cc21,> 10000 nM,44%,
CC(=O)N1CCCn2nc(COc3ccccc3)c(F)c21,3240 nM,,
O=C(c1ccno1)N1CCCn2nc(COc3ccccc3)cc21,2780 nM,22%,
CC(=O)N1CCCn2nc(C[S+]([O-])c3ccccc3)cc21 (stereo not drawn),,< 15%,EC50 ([1]; hek293): Not Active; EC50 ([1]; read-out: pEC50 (converted)): > 31600 nM
O=C(C1CC1)N1CCCn2nc(COc3ccccc3)cc21,559 nM,61%,EC50 ([1]; read-out: pEC50 (converted)): 525 nM
CC(=O)N1CCCn2nc(CN(C)C3C4CC3C4)cc21 (stereo not drawn),,< 15%,EC50 ([1]; hek293): Not Active; EC50 ([1]; read-out: pEC50 (converted)): > 31600 nM
CC(=O)N1CCCn2nc(CN3CCCc4ccccc43)cc21,> 10000 nM,48%,
O=C(C1CCC1)N1CCCn2nc(COc3ccccc3)cc21,1220 nM,41%,
O=C(C1CCCC1)N1CCCn2nc(COc3ccccc3)cc21,1750 nM,41%,
CC(=O)N1CCCc2nc(COc3ccccc3)cn21,780 nM,,Stability (Plasma [5]): Unstable

SMILES,EC50 ([1]; read-out: EC50),%max [2],other results
O=C(c1nccs1)N1CCCn2nc(COc3ccccc3)cc21,257 nM,24%,
CC(=O)N1CCCn2nc(COc3ccccc3)nc21,3400 nM,,
O=C(c1ccc(F)cc1)N1CCCn2nc(COc3ccccc3)cc21,596 nM,63%,
O=C(c1ccncc1)N1CCCn2nc(COc3ccccc3)cc21,> 10000 nM,51%,
CC(=O)N1CCCn2nc(CN(C)c3ccccc3)cc21,700 nM,74%,Fu (Plasma [3]): 0.35; Fu (Plasma [4]): 0.46
CC(=O)N1CCCn2nc(COc3cc(F)cc(F)c3)cc21,1270 nM,63%,
CC(=O)N1c2cc(COc3ccccc3)nn2CCC1c1ccccc1 (stereo not drawn),5370 nM,38%,
CC(=O)N1CCCn2nc(COc3ccccc3F)cc21,2370 nM,60%,Fu (Plasma [3]): 0.24; Stability (Plasma [5]): Stable; clearance [6]: 103 mL/min/kg; Stability [7]: Stable; Stability [8]: Stable; Fu (Plasma [4]): 0.17
CC(=O)N1CCCn2nc(COc3ccc(F)cc3)cc21,> 10000 nM,56%,
CC(=O)N1CCCn2cc(COc3ccccc3)nc21,,,EC50 ([1]; hek293): Not Active
CC(=O)N1CCCc2nc(COc3ccccc3)oc21,1340 nM,,Stability (Plasma [5]): Unstable
CC(=O)N1CCCn2nc(CN3CCc4ccccc43)cc21,,< 15%,EC50 ([1]; hek293): Not Active; EC50 ([1]; read-out: pEC50 (converted)): > 31600 nM
O=C(c1ccc(Cl)cc1)N1CCCn2nc(COc3ccccc3)cc21,390 nM,68%,
CC(=O)N1CCCn2nc(COc3cccnc3)cc21,,< 15%,EC50 ([1]; hek293): Not Active; EC50 ([1]; read-out: pEC50 (converted)): > 31600 nM
CC(C)C(=O)N1CCCn2nc(COc3ccccc3)cc21,1710 nM,59%,
O=C(c1ccco1)N1CCCn2nc(COc3ccccc3)cc21,,< 15%,EC50 ([1]; hek293): Not Active; EC50 ([1]; read-out: pEC50 (converted)): > 31600 nM
CC(=O)N1CCCn2nc(CNc3ccccc3)cc21,> 10000 nM,20%,
CC(=O)N1CCCn2nc(CSc3ccccc3)cc21,3900 nM,39%,
O=C(c1cccc(F)c1)N1CCCn2nc(COc3ccccc3)cc21,591 nM,61%,
CCC(=O)N1CCCn2nc(COc3ccccc3)cc21,332 nM,48%,
